Several values for one entry are separate records, joined by “and”; a condition that tells them apart may be missing. Identical values can stand only once. Entries after “also recorded” stand apart in the source; their conditions may differ. K(Me2NCp) = not defined here; CbOH = not defined here
Legend:
[1] = Fluorescence lifetime measurement; format: physicochemical; settings: 20% DMSO/water, excitation 773 nm, detection 820 nm, room temperature
Summary of the method: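 TCSPC used a 773 nm pulsed LED source at 1 MHz, with detection at 90°. Counts were binned at 6.88 ps/channel until the peak reached 10,000, on a 50 ns scale. Instrument response came from Rayleigh scatter of 0.03% Ludox-40. Decays in 20% DMSO/water were fitted to two exponentials, discarding components contributing <3%.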

[2] = Absorption and fluorescence spectroscopy, quantum yield; format: physicochemical; settings: for λabs max / λem max / Quantum yield: 20% DMSO in water; for λabs max / λem max: room temperature; for Quantum yield: relative to ICG in DMSO, QY=0.12
Summary of the method: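 Test compounds dissolved in spectral-grade DMSO, diluted in 20% DMSO/water, and read at room temperature. Fluorescence was excited at 700 nm with 5 nm slits, keeping absorbance below 0.1. Molar absorptivity was averaged from three-point measurements at the absorption maximum. Quantum yield was taken relative to ICG in 100% DMSO. Probe in assay buffer was split: one half diluted with water to 1 mL, the other cleaved by caspase-3, then diluted likewise.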

[3] = dissolved in 100% DMSO; reference value used for comparison; cited from earlier work
A549 cells = format: cell-based, human; settings: 5 μM paclitaxel for 2 h; read out by fluorescence of 5
Summary of the method: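 A549 cells were grown in Ham's F12K with 10% FBS and penicillin/streptomycin at 37°C, 5% CO2, seeded at 1×10^5/well in chamber slides overnight. Cells were loaded with 10 μM probe using GeneJuice in Opti-MEM for 24 h at 37°C. Paclitaxel was given for 2 h at 37°C, then three PBS washes. NIR confocal imaging (785 nm laser) read mean cytoplasmic intensity (Ex/Em 785/805–830) in 12 cells; mean ± SD, t-test.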

caspase-3 = settings: cited from earlier work; for Km: read-out: KM of standard substrate
[4] = molecular target: T1, recombinant human caspase-3 (Homo sapiens, UniProt P42574); assay: Caspase-3 enzyme kinetics of the NIR substrates; format: biochemical
T1 sequence (P42574 29-175 limits assumed): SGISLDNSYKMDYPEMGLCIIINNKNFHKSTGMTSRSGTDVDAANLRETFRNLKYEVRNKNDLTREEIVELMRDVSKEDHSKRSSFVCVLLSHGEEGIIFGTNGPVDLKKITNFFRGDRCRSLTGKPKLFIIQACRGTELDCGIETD
T1 sequence (P42574 176-277 limits assumed): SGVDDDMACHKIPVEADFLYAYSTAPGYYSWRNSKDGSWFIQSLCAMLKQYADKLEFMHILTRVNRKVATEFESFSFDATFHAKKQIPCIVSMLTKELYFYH
Summary of the method: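 Active sites were titrated with Ac-DEVD-pNA (2.5–50 μM, 25°C, absorbance […] nm). Substrate (0.5–100 μM; DMSO stock) hydrolysis was followed by NIR fluorescence (ex 785/em 805 nm) over time. Linear slope ÷ complete-hydrolysis fluorescence × [S] gave vo, fitted to Michaelis–Menten. kcat/KM was computed; ± SEM.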

Compound	λabs max [2]	λem max [2]	Quantum yield [2]	kcat of standard substrate (caspase-3)	Km (caspase-3)	also measured
CC1(C)C(/C=C/C=C/C=C/C=C2/N(CCC(=O)O)c3ccc4ccccc4c3C2(C)C)=[N+](CCC(=O)[O-])c2ccc3ccccc3c21 [Compound 2, cypate, reference compound]	783 nm	808 nm	0.031			Lifetime [1]: 0.25 ns
CC1(C)C(/C=C/C=C/C=C/C=C2\N(CCCCS(=O)(=O)O)c3ccc4ccccc4c3C2(C)C)=[N+](CCCCS(=O)(=O)[O-])c2ccc3ccccc3c21 [ICG, indocyanine green]						Fluorescence quantum yield of the standard [3]: 0.12
CC(=O)O[C@H]1C(=O)[C@@]2(C)[C@H]([C@H](OC(=O)c3ccccc3)[C@]3(O)C[C@H](OC(=O)[C@H](O)[C@@H](NC(=O)c4ccccc4)c4ccccc4)C(C)=C1C3(C)C)[C@]1(OC(C)=O)CO[C@@H]1C[C@@H]2O [paclitaxel]						Activation of caspase-3 in A549 cells (A549 cells): sufficient to activate caspase-3
Ac-DEVD-AMC				0.75 s⁻¹	9.7 µM	
Ac-DEVD-pNA				2.4 s⁻¹	11 µM	
AcGK(Me2NCp)-DEVD-APK(CbOH)-NH2 ({Ac-Gly-K(Me2NCp)}-DEVDAPK(CbOH)-NH2; reading uncertain; also: printed as AcGK(Me2NCp)-DEVD-APK(CbOH)-NH2) [Compound 5]	759 nm and 790 nm	763 nm	<0.001			kcat (turnover number) ([4]; 5 (0.5 to 100 μM) with caspase 3 (290 pM), 10 mM PIPES pH 7.4, 2 mM EDTA, 0.1% CHAPS, 5 mM DTT, triplicate, λex=785 nm, λem=805 nm, ± standard error of the mean, SEM): 1.02 ± 0.06 s⁻¹; Cleavage (hydrolysis) by caspase-3, in words ([4]; assay buffer pH 7.4, recombinant human caspase-3): cleaved more readily than 4; also recorded: readily cleaved; kcat/KM (catalytic efficiency) ([4]; caspase-3, computed from kcat and KM): 68000 M⁻¹ s⁻¹; Km ([4]; read-out: KM (Michaelis-Menten constant), 5 (0.5 to 100 μM) with caspase 3 (290 pM), 10 mM PIPES pH 7.4, 2 mM EDTA, 0.1% CHAPS, 5 mM DTT, triplicate, λex=785 nm, λem=805 nm, ± standard error of the mean, SEM): 15 ± 3 µM; Ratio F760/F810 of emission after cleavage ([2]; 5 after enzymatic cleavage by caspase-3, diluted with water): 7.16

— publication PMC2913166 (Molecular pharmaceutics, 2009)
